Results taken from ChEMBL document CHEMBL4339192, “De Novo Designed Amphipathic α-Helical Antimicrobial Peptides Incorporating Dab and Dap Residues on the Polar Face To Treat the Gram-Negative Pathogen, Acinetobacter baumannii” (J Med Chem, 2019).
≈ marks a conversion by molar mass, not a printed value. Where a SMILES comes first, the peptide text is derived from it. [ ]: non-standard residue; d: D form. Dap = NC[C@H](N)C(=O)O

Legend:
[1] = test system: Acinetobacter baumannii; assay: Antibacterial activity against Acinetobacter baumannii isolate 1021371 measured after 24 hrs by microtiter dilution method; format: functional; details: isolate 1021371, 24 h
Procedure, shortened: (§1)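 Broth microdilution in Mueller-Hinton (MH) medium. […] Plates were incubated 24 h at 37 °C. MIC was the lowest peptide concentration that inhibited growth, based on three sets of replicates.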

[2] = test system: Acinetobacter baumannii; assay: Antibacterial activity against Acinetobacter baumannii isolate 1035794 measured after 24 hrs by microtiter dilution method; format: functional; details: isolate 1035794, 24 h; procedure, shortened: as §1
[3] = test system: Acinetobacter baumannii; assay: Antibacterial activity against Acinetobacter baumannii isolate 981650 measured after 24 hrs by microtiter dilution method; format: functional; details: isolate 981650, 24 h; procedure, shortened: as §1
[4] = test system: Acinetobacter baumannii; assay: Antibacterial activity against Acinetobacter baumannii isolate 964304 measured after 24 hrs by microtiter dilution method; format: functional; details: isolate 964304, 24 h; procedure, shortened: as §1
[5] = test system: Acinetobacter baumannii; assay: Antibacterial activity against Acinetobacter baumannii isolate 963618 measured after 24 hrs by microtiter dilution method; format: functional; details: isolate 963618, 24 h; procedure, shortened: as §1
[6] = Therapeutic index, ratio of HC50 for human RBC to MIC for polymyxin B/colistin-resistant Acinetobacter baumannii M89952; format: toxicity; details: human red blood cells, read-out: TI
Procedure, shortened: (§2)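 T.I. = HC50/MIC. For HC50, peptide (quantified by amino acid analysis) was two-fold serially diluted over 12 concentrations up to 1000 μg/mL. It was incubated with 1% fresh human erythrocytes in PBS, pH 7.4, for 18 h at 37 °C. After 800g centrifugation, hemoglobin was read at 570 nm against water (100%) and no-peptide (0%) controls. HC50 came from a lysis-versus-concentration plot, average of 3 replicates.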

[7] = test system: Acinetobacter baumannii; assay: Antibacterial activity against polymyxin B/colistin-resistant Acinetobacter baumannii M89953 measured after 24 hrs by microtiter dilution method; format: functional; details: M89953, 24 h; procedure, shortened: as §1
[8] = test system: Acinetobacter baumannii; assay: Antibacterial activity against Acinetobacter baumannii isolate 952654 measured after 24 hrs by microtiter dilution method; format: functional; details: isolate 952654, 24 h; procedure, shortened: as §1
[9] = test system: Acinetobacter baumannii; assay: Antibacterial activity against Acinetobacter baumannii isolate 1001611 measured after 24 hrs by microtiter dilution method; format: functional; details: isolate 1001611, 24 h; procedure, shortened: as §1
[10] = test system: Acinetobacter baumannii; assay: Antibacterial activity against Acinetobacter baumannii isolate 968886 measured after 24 hrs by microtiter dilution method; format: functional; details: isolate 968886, 24 h; procedure, shortened: as §1
[11] = test system: Acinetobacter baumannii; assay: Antibacterial activity against polymyxin B/colistin-resistant Acinetobacter baumannii M89941 measured after 24 hrs by microtiter dilution method; format: functional; details: M89941, 24 h; procedure, shortened: as §1
[12] = test system: Acinetobacter baumannii; assay: Antibacterial activity against polymyxin B/colistin-resistant Acinetobacter baumannii M89949 measured after 24 hrs by microtiter dilution method; format: functional; details: M89949, 24 h; procedure, shortened: as §1
[13] = test system: Acinetobacter baumannii; assay: Antibacterial activity against polymyxin B/colistin-resistant Acinetobacter baumannii M89955 measured after 24 hrs by microtiter dilution method; format: functional; details: M89955, 24 h; procedure, shortened: as §1
[14] = test system: Acinetobacter baumannii; assay: Antibacterial activity against Acinetobacter baumannii isolate 1035166 measured after 24 hrs by microtiter dilution method; format: functional; details: isolate 1035166, 24 h; procedure, shortened: as §1
[15] = test system: Acinetobacter baumannii; assay: Antibacterial activity against Acinetobacter baumannii isolate 963659 measured after 24 hrs by microtiter dilution method; format: functional; details: isolate 963659, 24 h; procedure, shortened: as §1
[16] = test system: Acinetobacter baumannii; assay: Antibacterial activity against polymyxin B/colistin-resistant Acinetobacter baumannii M89951 measured after 24 hrs by microtiter dilution method; format: functional; details: M89951, 24 h; procedure, shortened: as §1
[17] = test system: Acinetobacter baumannii; assay: Antibacterial activity against polymyxin B/colistin-resistant Acinetobacter baumannii M89952 measured after 24 hrs by microtiter dilution method; format: functional; details: M89952, 24 h; procedure, shortened: as §1
[18] = Therapeutic index, ratio of HC50 for human RBC to MIC for polymyxin B/colistin-resistant Acinetobacter baumannii M89941; format: toxicity; details: human red blood cells, read-out: TI; procedure, shortened: as §2
[19] = Hemolytic activity against human RBC measured after 18 hrs by spectrophotometric method; format: ADME, cell-based, Erythrocyte; details: human red blood cells (erythrocytes)
Procedure, shortened: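 Peptide (amount by amino acid analysis), two-fold serial dilutions at 12 concentrations up to 1000 μg/mL, with 1% human erythrocytes in PBS pH 7.4, 37 °C, 18 h. Unlysed cells removed by centrifugation (800g); hemoglobin read at 570 nm. Water-lysed cells = 100%, no-peptide cells = 0%. HC50 from plot of % lysis vs concentration (μM), average of 3 replicates.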

[20] = test system: Acinetobacter baumannii; assay: Antibacterial activity against Acinetobacter baumannii isolate 9383370 measured after 24 hrs by microtiter dilution method; format: functional; details: isolate 9383370, 24 h; procedure, shortened: as §1
[21] = test system: Acinetobacter baumannii; assay: Antibacterial activity against Acinetobacter baumannii isolate 1007660 measured after 24 hrs by microtiter dilution method; format: functional; details: isolate 1007660, 24 h; procedure, shortened: as §1
[22] = test system: Acinetobacter baumannii; assay: Antibacterial activity against Acinetobacter baumannii isolate 977751 measured after 24 hrs by microtiter dilution method; format: functional; details: isolate 977751, 24 h; procedure, shortened: as §1
[23] = test system: Acinetobacter baumannii; assay: Antibacterial activity against Acinetobacter baumannii isolate 1010282 measured after 24 hrs by microtiter dilution method; format: functional; details: isolate 1010282, 24 h; procedure, shortened: as §1
[24] = Therapeutic index, ratio of HC50 for human RBC to MIC for polymyxin B/colistin-resistant Acinetobacter baumannii M89949; format: toxicity; details: human red blood cells, read-out: TI; procedure, shortened: as §2
[25] = test system: Acinetobacter baumannii; assay: Antibacterial activity against Acinetobacter baumannii 649 measured after 24 hrs by microtiter dilution method; format: functional; details: Acinetobacter baumannii, 649, 24 h; procedure, shortened: as §1
[26] = Therapeutic index, ratio of HC50 for human RBC to MIC for polymyxin B/colistin-resistant Acinetobacter baumannii M89955; format: toxicity; details: human red blood cells, read-out: TI; procedure, shortened: as §2
[27] = Therapeutic index, ratio of HC50 for human RBC to MIC for polymyxin B/colistin-resistant Acinetobacter baumannii M89953; format: toxicity; details: human red blood cells, read-out: TI; procedure, shortened: as §2
[28] = test system: Acinetobacter baumannii; assay: Antibacterial activity against Acinetobacter baumannii isolate 1010245 measured after 24 hrs by microtiter dilution method; format: functional; details: isolate 1010245, 24 h; procedure, shortened: as §1
[29] = test system: Acinetobacter baumannii; assay: Antibacterial activity against Acinetobacter baumannii isolate 1002956 measured after 24 hrs by microtiter dilution method; format: functional; details: isolate 1002956, 24 h; procedure, shortened: as §1
[30] = test system: Acinetobacter baumannii; assay: Antibacterial activity against Acinetobacter baumannii isolate 961997 measured after 24 hrs by microtiter dilution method; format: functional; details: isolate 961997, 24 h; procedure, shortened: as §1
[31] = test system: Acinetobacter baumannii; assay: Antibacterial activity against polymyxin B/colistin-resistant Acinetobacter baumannii M89963 measured after 24 hrs by microtiter dilution method; format: functional; details: M89963, 24 h; procedure, shortened: as §1
[32] = test system: Acinetobacter baumannii; assay: Antibacterial activity against Acinetobacter baumannii isolate 1018887 measured after 24 hrs by microtiter dilution method; format: functional; details: isolate 1018887, 24 h; procedure, shortened: as §1
[33] = test system: Acinetobacter baumannii; assay: Antibacterial activity against Acinetobacter baumannii isolate 1017395 measured after 24 hrs by microtiter dilution method; format: functional; details: isolate 1017395, 24 h; procedure, shortened: as §1
[34] = Therapeutic index, ratio of HC50 for human RBC to MIC for polymyxin B/colistin-resistant Acinetobacter baumannii M89951; format: toxicity; details: human red blood cells, read-out: TI; procedure, shortened: as §2
[35] = test system: Acinetobacter baumannii; assay: Antibacterial activity against Acinetobacter baumannii 649 measured after 24 hrs in presence of 25% human serum by microtiter dilution method; format: functional; details: Acinetobacter baumannii, 649, 24 h
Procedure, shortened: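 Blood strain 649 was tested by MH broth microdilution with and without 25% (v/v) human serum added to the medium. The test used a final inoculum of 5 × 10^5 cfu/mL and incubation at 37 °C. The ratio is the MIC in serum over the MIC in MH alone.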

[36] = Therapeutic index, ratio of HC50 for human RBC to MIC for polymyxin B/colistin-resistant Acinetobacter baumannii M89963; format: toxicity; details: human red blood cells, read-out: TI; procedure, shortened: as §2
[37] = test system: Acinetobacter baumannii; assay: Antibacterial activity against Acinetobacter baumannii isolate 965463 measured after 24 hrs by microtiter dilution method; format: functional; details: isolate 965463, 24 h; procedure, shortened: as §1

CC(=O)N[C@H](CCCCN)C(=O)N[C@H](CC(C)C)C(=O)N[C@@H](CN)C(=O)N[C@H](CO)C(=O)N[C@H](CC(C)C)C(=O)N[C@H](CC(C)C)C(=O)N[C@@H](CN)C(=O)N[C@@H](C(=O)N[C@H](CC(C)C)C(=O)N[C@H](CO)C(=O)N[C@@H](CN)C(=O)N[C@H](C)C(=O)N[C@H](CCCCN)C(=O)N[C@H](C)C(=O)N[C@H](C)C(=O)N[C@H](CCCCN)C(=O)N[C@H](CC(C)C)C(=O)N[C@@H](CN)C(=O)N[C@@H](C(=O)N[C@H](CC(C)C)C(=O)N[C@H](CC(C)C)C(=O)N[C@@H](CN)C(=O)N[C@H](C)C(=O)N[C@H](CC(C)C)C(=O)N[C@H](CO)C(=O)N[C@@H](CN)C(N)=O)[C@H](C)O)[C@H](C)O (Ac-[dK][dL][Dap][dS][dL][dL][Dap][dT][dL][dS][Dap][dA][dK][dA][dA][dK][dL][Dap][dT][dL][dL][Dap][dA][dL][dS][Dap]-NH2)
MIC [1]: 1.5 µM (≈ 3.92 µg/mL)
MIC [2]: 0.8 µM (≈ 2.09 µg/mL)
MIC [3]: 0.8 µM (≈ 2.09 µg/mL)
MIC [4]: 1.5 µM (≈ 3.92 µg/mL)
MIC [5]: 0.8 µM (≈ 2.09 µg/mL)
selectivity ratio [6]: > 957
MIC [7]: 3 µM (≈ 7.84 µg/mL)
MIC [8]: 1.5 µM (≈ 3.92 µg/mL)
MIC [9]: 0.4 µM (≈ 1.05 µg/mL)
MIC [10]: 1.5 µM (≈ 3.92 µg/mL)
MIC [11]: 0.8 µM (≈ 2.09 µg/mL)
MIC [12]: 0.8 µM (≈ 2.09 µg/mL)
MIC [13]: 0.8 µM (≈ 2.09 µg/mL)
MIC [14]: 0.8 µM (≈ 2.09 µg/mL)
MIC [15]: 1.5 µM (≈ 3.92 µg/mL)
MIC [16]: 3 µM (≈ 7.84 µg/mL)
MIC [17]: 0.8 µM (≈ 2.09 µg/mL)
selectivity ratio [18]: > 957
HC50 at 18 h [19]: > 1.15 mM
MIC [20]: 0.8 µM (≈ 2.09 µg/mL)
MIC [21]: 0.8 µM (≈ 2.09 µg/mL)
MIC [22]: 0.8 µM (≈ 2.09 µg/mL)
MIC [23]: 0.8 µM (≈ 2.09 µg/mL)
selectivity ratio [24]: > 957
MIC [25]: 0.8 µM (≈ 2.09 µg/mL)
selectivity ratio [26]: > 957
selectivity ratio [27]: > 957
MIC [28]: 0.8 µM (≈ 2.09 µg/mL)
MIC [29]: 0.8 µM (≈ 2.09 µg/mL)
MIC [30]: 1.5 µM (≈ 3.92 µg/mL)
MIC [31]: 1.5 µM (≈ 3.92 µg/mL)
MIC [32]: 0.8 µM (≈ 2.09 µg/mL)
MIC [33]: 1.5 µM (≈ 3.92 µg/mL)
selectivity ratio [34]: > 957
MIC [35]: 3 µM
selectivity ratio [36]: > 957
MIC [37]: 1.5 µM (≈ 3.92 µg/mL)
